# Measured values taken from ChEMBL document CHEMBL1125180, “3-Hydroxy-3-methylglutaryl-coenzyme A reductase inhibitors. 8. Side chain ether analogues of lovastatin” (J Med Chem, 1991).
# Columns and labels:
# [1] = The relative potency by comparing its IC50 value with that of mevastatin
# Summary of the method: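 Compounds were tested in salt form for intrinsic inhibition of HMG-CoA reductase. Mevastatin (compactin) was run alongside in the same test and set to a relative potency of 100. Each compound's relative potency was derived by comparing its IC50 with that of mevastatin.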
# [2] = biological target: T1, 3-hydroxy-3-methylglutaryl-coenzyme A reductase (Rattus norvegicus, UniProt P51639); assay: In vitro inhibitory activity against rat liver HMG-CoA reductase enzyme
# T1 sequence (P51639 whole entry): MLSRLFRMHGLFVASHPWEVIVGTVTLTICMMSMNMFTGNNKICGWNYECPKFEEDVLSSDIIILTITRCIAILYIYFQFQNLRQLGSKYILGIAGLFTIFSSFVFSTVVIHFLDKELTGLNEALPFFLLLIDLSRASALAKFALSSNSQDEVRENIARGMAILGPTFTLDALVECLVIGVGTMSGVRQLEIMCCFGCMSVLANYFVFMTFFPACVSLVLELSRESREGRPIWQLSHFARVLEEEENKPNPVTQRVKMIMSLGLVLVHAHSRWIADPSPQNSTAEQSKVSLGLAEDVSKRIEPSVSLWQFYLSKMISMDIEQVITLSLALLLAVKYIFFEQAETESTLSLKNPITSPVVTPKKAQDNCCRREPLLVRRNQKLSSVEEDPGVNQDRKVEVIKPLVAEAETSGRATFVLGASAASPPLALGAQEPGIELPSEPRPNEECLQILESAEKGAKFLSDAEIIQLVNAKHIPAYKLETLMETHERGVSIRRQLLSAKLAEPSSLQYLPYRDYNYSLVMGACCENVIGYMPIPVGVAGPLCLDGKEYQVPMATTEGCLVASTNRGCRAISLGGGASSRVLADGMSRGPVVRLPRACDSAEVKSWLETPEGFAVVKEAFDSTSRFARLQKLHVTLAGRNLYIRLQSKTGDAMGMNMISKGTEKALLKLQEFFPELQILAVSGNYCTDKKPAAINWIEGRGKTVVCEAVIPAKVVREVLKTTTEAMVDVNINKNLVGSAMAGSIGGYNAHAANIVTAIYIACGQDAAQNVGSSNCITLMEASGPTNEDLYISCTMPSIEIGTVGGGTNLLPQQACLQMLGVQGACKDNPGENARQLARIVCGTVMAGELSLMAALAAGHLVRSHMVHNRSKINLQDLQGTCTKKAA
Structure (SMILES),Relative potency [1],IC50 [2] [µM]
C[C@H]1C=C2C=C[C@H](C)[C@H](CC[C@@H]3C[C@@H](O)CC(=O)O3)[C@H]2[C@@H](OC(=O)Cc2ccccc2)C1,29,–
C[C@H]1C=C2C=C[C@H](C)[C@H](CCC3C[C@@H](O)CC(=O)O3)[C@H]2[C@@H](OCc2ccccc2)C1 (some centres not stated),20,0.027
CO[C@H]1C[C@@H](C)C=C2C=C[C@H](C)[C@H](CCC3C[C@@H](O)CC(=O)O3)[C@H]21 (some centres not stated),0.2,2.81
C[C@H]1C=C2C=C[C@H](C)[C@H](CCC3C[C@@H](O)CC(=O)O3)[C@H]2[C@@H](OCc2ccc(Cl)cc2)C1 (some centres not stated),8.5,0.17
C=C(C)CO[C@H]1C[C@@H](C)C=C2C=C[C@H](C)[C@H](CCC3C[C@@H](O)CC(=O)O3)[C@H]21 (some centres not stated),1.5,0.36
CC(=O)O[C@H]1C[C@@H](C)C=C2C=C[C@H](C)[C@H](CCC3C[C@@H](O)CC(=O)O3)[C@H]21 (some centres not stated),2.1,0.269
C=CCO[C@H]1C[C@@H](C)C=C2C=C[C@H](C)[C@H](CCC3C[C@@H](O)CC(=O)O3)[C@H]21 (some centres not stated),1.5,0.37
C=CCC(=O)O[C@H]1C[C@@H](C)C=C2C=C[C@H](C)[C@H](CCC3C[C@@H](O)CC(=O)O3)[C@H]21 (some centres not stated),187,0.0029
C[C@H]1C=C2C=C[C@H](C)[C@H](CCC3C[C@@H](O)CC(=O)O3)[C@H]2[C@@H](OCc2ccc(F)cc2)C1 (some centres not stated),119,0.0047
